The text below walks through data of article PMC9293090 (Journal of Neurochemistry, 2021).

Experiment [1] deals with T1, GCS (Homo sapiens, UniProt Q16739).
T1 sequence (Q16739 1-394): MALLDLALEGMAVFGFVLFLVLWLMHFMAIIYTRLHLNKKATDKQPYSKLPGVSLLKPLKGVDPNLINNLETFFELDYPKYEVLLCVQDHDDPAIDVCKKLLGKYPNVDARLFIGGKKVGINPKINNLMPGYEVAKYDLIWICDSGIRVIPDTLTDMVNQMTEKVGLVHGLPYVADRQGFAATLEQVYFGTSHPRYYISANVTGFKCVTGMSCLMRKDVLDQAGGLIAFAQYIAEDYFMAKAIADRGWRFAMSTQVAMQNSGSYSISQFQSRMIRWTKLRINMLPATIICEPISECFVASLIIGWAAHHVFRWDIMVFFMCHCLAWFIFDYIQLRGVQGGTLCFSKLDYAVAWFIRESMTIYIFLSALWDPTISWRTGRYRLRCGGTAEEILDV
The experiment is described as follows: Steady-state kinetic GCS competition experiment. The experiment is classed as biochemical. The note with it: for K m / V max: for UDP-glucose, fixed ceramide 7.4 μM; for inhibition mode of GCS against UDP-glucose: various UDP-glucose concentrations; for inhibition mode of GCS against ceramide: various ceramide concentrations.

Experiment [2] concerns the target T1, GCS. Put plainly: Affinity selection mass spectrometry. It is filed as binding. In outline:
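Compound at various concentrations was incubated 60 min at 20-25°C with 10 μg/ml GCS-expressing microsomal protein in 20 mM Tris–HCl pH 7.5, 1 mM DTT, 0.01% Tween20, plus 200 μM UDP-glucose, 70 μM C8-ceramide, or neither. Bound and free compound were separated by […] through Sephadex G50-Fine. The eluent was denatured with 70% acetonitrile, and compound was quantified by LC/MS. Specific binding = counts with GCS minus counts without GCS.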

A further experiment deals with GlcSph. The conditions noted are these: clinical trial, therapeutic dose; ref Mistry et al., 2017; cited from earlier work.
In a further experiment the test system is GlcCer. The note with it: ref Larsen et al., 2012; cited from earlier work.
The mark [3] stands for this setting: presence of UDP-glucose (200 μM).

As to `CCCCCCCC(=O)N[C@H](CN1CCCC1)[C@H](O)c1ccc2c(c1)OCCO2` [Eliglustat], on GCS [1], the K m was found to be 2.37 ± 0.11 µM, the V max was 37.60 ± 0.45 µmol/min, the “inhibition mode of GCS against UDP-glucose” value is reported as “uncompetitive” and the “inhibition mode of GCS against ceramide” value is “noncompetitive”. Also, the “binding to GCS by AS-MS” value on GCS [2] (absence of UDP-glucose) is on record as “not detected”. Further, at GCS [2] (setting [3]), the “binding to GCS by AS-MS” value is given as “bind GCS”. In the experiment on GlcSph, the “reduction of GlcSph concentration in the plasma” value was 40%. In addition, the “effect on the GlcCer level in the brain” value in the experiment with GlcCer is listed as “no significant effect”.
On to `CC(C)(NC(=O)O[C@@H]1CN2CCC1CC2)c1csc(-c2ccc(F)cc2)n1` [Venglustat], for which, at GCS [1], the K m came to 2.53 ± 0.09 µM, the V max turned out to be 38.58 ± 0.32 µmol/min, the “inhibition mode of GCS against UDP-glucose” value is given as “uncompetitive” and the “inhibition mode of GCS against ceramide” value was “noncompetitive”. The “binding to GCS by AS-MS” value on GCS [2] (absence of UDP-glucose) was “not detected”. Further, on GCS [2] (setting [3]), the “binding to GCS by AS-MS” value is recorded as “bind GCS”.
